Laboratory results published in ChEMBL document CHEMBL4052661, “Structure Based Design of N-(3-((1H-Pyrazolo[3,4-b]pyridin-5-yl)ethynyl)benzenesulfonamides as Selective Leucine-Zipper and Sterile-α Motif Kinase (ZAK) Inhibitors” (J Med Chem, 2017).

Legend:
[1] = biological target: Serine/threonine-protein kinase B-raf (Homo sapiens, UniProt P15056, V600E); test: Inhibition of recombinant human B-RAF V600E mutant using Ser/Thr3 as substrate after 1 hr by FRET-based Z'-Lyte assay
[2] = biological target: Serine/threonine-protein kinase B-raf (Homo sapiens, UniProt P15056); test: Inhibition of wild type GST-tagged recombinant human full-length B-RAF expressed in baculovirus expression system using Ser/Thr3 as substrate after 1 hr by FRET-based Z'-Lyte assay
Serine/threonine-protein kinase B-raf (Homo sapiens, UniProt P15056), sequence (P15056 whole entry): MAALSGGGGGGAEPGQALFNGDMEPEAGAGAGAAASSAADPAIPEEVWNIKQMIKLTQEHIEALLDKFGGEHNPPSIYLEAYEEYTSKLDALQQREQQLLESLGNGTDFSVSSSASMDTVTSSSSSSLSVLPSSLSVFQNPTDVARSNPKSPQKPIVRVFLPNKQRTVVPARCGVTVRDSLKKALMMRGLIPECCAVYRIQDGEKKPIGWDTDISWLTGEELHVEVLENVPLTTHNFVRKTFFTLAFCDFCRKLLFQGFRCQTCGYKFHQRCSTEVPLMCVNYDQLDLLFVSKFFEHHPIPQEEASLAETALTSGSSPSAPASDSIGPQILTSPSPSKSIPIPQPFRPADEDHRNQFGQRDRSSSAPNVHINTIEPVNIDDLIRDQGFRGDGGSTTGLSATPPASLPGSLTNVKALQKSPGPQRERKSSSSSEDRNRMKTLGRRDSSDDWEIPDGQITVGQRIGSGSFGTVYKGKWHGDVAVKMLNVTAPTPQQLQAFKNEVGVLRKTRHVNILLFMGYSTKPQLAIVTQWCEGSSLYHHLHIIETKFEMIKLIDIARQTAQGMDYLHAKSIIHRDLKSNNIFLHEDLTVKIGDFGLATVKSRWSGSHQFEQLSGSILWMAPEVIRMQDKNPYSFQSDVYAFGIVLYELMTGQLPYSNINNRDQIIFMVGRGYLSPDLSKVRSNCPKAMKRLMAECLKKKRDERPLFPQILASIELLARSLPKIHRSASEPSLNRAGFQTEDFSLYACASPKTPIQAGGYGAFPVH
In short: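 Z'-Lyte FRET assay with Ser/Thr3 peptide in kinase buffer; the final reaction held 0.002 ng B-Raf for wild type. Incubated 1 h at room temperature, then 1 h development to cleave nonphosphorylated peptide, then stop reagent. Means of 3 independent experiments.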

[3] = biological target: Mitogen-activated protein kinase kinase kinase 20 (Homo sapiens, UniProt Q9NYL2); test: Inhibition of N-terminal GST-tagged recombinant human full-length ZAK expressed in baculovirus infected Sf9 insect cells using MBP as substrate after 30 mins by ADP-Glo assay
Mitogen-activated protein kinase kinase kinase 20, sequence (Q9NYL2 whole entry): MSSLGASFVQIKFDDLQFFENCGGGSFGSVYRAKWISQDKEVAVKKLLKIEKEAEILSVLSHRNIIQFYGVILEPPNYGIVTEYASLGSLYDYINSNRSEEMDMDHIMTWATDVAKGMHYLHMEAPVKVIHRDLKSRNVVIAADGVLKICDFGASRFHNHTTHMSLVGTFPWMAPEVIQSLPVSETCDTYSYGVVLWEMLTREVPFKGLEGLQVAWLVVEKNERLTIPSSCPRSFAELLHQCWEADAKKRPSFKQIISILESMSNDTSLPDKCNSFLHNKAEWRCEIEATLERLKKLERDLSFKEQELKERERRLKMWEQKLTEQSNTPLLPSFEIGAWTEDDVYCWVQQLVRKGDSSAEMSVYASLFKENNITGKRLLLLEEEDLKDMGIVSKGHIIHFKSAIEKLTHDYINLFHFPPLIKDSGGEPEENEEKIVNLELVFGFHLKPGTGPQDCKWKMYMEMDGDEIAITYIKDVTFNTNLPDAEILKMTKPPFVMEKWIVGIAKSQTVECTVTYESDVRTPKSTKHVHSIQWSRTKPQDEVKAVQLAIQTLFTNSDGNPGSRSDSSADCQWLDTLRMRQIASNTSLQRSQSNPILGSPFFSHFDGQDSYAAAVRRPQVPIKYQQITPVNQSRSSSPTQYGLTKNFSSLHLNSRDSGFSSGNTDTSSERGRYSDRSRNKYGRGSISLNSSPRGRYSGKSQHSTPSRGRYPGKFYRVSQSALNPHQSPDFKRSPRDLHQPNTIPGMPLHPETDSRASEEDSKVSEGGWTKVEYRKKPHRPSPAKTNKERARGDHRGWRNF
In short: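 ZAK activity by ADP-Glo luminescence with MBP as substrate, ATP and serially diluted compound. Reaction started by adding ATP and run 30 min at room temperature. ADP-Glo reagent was added to stop it (40 min), then detection reagent for 30 min before reading luminescence. Curves fitted; each experiment repeated at least 3 times.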

Serine/threonine-protein kinase B-raf (Homo sapiens, UniProt P15056, V600E), sequence (P15056 2-766 V600E limits assumed): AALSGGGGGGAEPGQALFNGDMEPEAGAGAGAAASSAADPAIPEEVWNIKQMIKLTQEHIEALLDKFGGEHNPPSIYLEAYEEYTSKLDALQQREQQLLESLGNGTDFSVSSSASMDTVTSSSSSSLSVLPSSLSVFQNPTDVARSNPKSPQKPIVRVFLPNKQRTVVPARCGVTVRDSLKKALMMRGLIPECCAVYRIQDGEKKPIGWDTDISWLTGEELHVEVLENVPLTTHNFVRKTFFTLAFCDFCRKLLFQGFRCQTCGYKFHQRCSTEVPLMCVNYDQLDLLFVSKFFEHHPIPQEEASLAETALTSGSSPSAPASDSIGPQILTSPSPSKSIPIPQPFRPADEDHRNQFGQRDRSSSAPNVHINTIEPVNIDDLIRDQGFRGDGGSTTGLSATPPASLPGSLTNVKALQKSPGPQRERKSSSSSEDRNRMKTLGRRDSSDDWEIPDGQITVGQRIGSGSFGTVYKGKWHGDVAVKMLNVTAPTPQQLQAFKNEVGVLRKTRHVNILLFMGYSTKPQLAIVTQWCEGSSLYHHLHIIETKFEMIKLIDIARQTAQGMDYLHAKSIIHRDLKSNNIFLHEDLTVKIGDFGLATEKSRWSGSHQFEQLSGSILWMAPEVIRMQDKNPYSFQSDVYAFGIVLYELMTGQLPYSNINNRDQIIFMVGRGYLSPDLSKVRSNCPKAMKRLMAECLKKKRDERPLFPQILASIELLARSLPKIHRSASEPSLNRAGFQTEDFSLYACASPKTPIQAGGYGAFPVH

Row | SMILES | IC50 [1] [nM] | IC50 [2] [nM] | IC50 [3] [nM]
1 | COc1n[nH]c2ncc(C#Cc3c(F)ccc(NS(=O)(=O)c4cccc(Cl)c4)c3F)cc12 | 902 | > 6000 | 4.2
2 | Cn1ncc2cc(C#Cc3c(F)ccc(NS(=O)(=O)c4cccc(Cl)c4)c3F)cnc21 | > 10000 | > 10000 | > 30000
3 | COc1n[nH]c2ncc(C#Cc3c(F)ccc(NS(=O)(=O)c4ccccc4Cl)c3F)cc12 | > 1000 | > 1000 | 5.1
4 | COc1n[nH]c2ncc(C#Cc3c(F)ccc(NS(=O)(=O)c4cccc(Cl)c4Cl)c3F)cc12 | > 10000 | > 2000 | 9.6
5 | O=S(=O)(Nc1ccc(F)c(C#Cc2cnc3[nH]ccc3c2)c1F)c1cccc(Cl)c1 | > 10000 | > 10000 | 22.6
6 | O=S(=O)(Nc1ccc(F)c(C#Cc2ccc3[nH]ncc3c2)c1F)c1cccc(Cl)c1 | > 10000 | > 10000 | 994
7 | COc1n[nH]c2ncc(C#Cc3c(F)ccc(NS(=O)(=O)c4cccc(C)c4)c3F)cc12 | > 10000 | > 10000 | 12.1
8 | O=S(=O)(Nc1ccc(F)c(C#Cc2cnc3[nH]nc(OC4CCCC4)c3c2)c1F)c1cccc(Cl)c1 | > 10000 | > 10000 | 144
